From ChEMBL document CHEMBL5058577, “EUbOPEN Chemogenomics Library 2 (Multiplex)” (2022)

Test system: Fibroblast
Test: Multiplex assay against human fibroblast
Format: toxicity, cell-based
In short: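 Live cells carried four stains from seeding: Hoechst33342, BioTracker Green Microtubule Cytoskeleton Dye, MitoTracker Red and Annexin V Alexa Fluor 680. They were imaged on a CQ1 microscope at 37°C and 5% CO2 after compound addition. Using CellPathfinder machine-learning gating, cells were split into Hoechst high-intensity objects or normal cells, normal cells into healthy, pyknosed or fragmented nuclei, and pyknosed cells into mitotic or apoptotic; tubulin, mitochondrial-mass and membrane-permeability phenotypes are per cents of healthy-nucleus cells.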

[1] = 12 h, 1 µM, compound concentration 1 uM, replicate 1
[2] = 12 h, 1 µM, compound concentration 1 uM, replicate 2
[3] = 12 h, 10 µM, compound concentration 10 uM, replicate 1
[4] = 12 h, 10 µM, compound concentration 10 uM, replicate 2
[5] = 24 h, 1 µM, compound concentration 1 uM, replicate 1
[6] = 24 h, 1 µM, compound concentration 1 uM, replicate 2
[7] = 24 h, 10 µM, compound concentration 10 uM, replicate 1
[8] = 24 h, 10 µM, compound concentration 10 uM, replicate 2
[9] = 48 h, 1 µM, compound concentration 1 uM, replicate 1
[10] = 48 h, 1 µM, compound concentration 1 uM, replicate 2
[11] = 48 h, 10 µM, compound concentration 10 uM, replicate 1
[12] = 48 h, 10 µM, compound concentration 10 uM, replicate 2

COc1cc2nc(N3CCN(C(=O)c4ccco4)CC3)nc(N)c2cc1OC.Cl [PRAZOSIN HYDROCHLORIDE]
Population Apoptotic (%) [1]: 38%
Population Fragmented Nuclei (%) [1]: 22%
Population Healthy Nuclei (%) [1]: 57%
Population Hoechst High Intensity Objects (%) [1]: 1%
Population Membrane Permeable-Phenotype (%) [1]: 1%
Population Mitochondria Different-Phenotype (%) [1]: 1%
Population Mitotic Cells (%) [1]: 61%
Population Normal (%) [1]: 98%
Population Pyknosed Nuclei (%) [1]: 19%
Population Tubulin-Different-Phenotype (%) [1]: 26%
Total Cell Count [1]: 174
Population Apoptotic (%) [2]: 49%
Population Fragmented Nuclei (%) [2]: 20%
Population Healthy Nuclei (%) [2]: 52%
Population Hoechst High Intensity Objects (%) [2]: 4%
Population Membrane Permeable-Phenotype (%) [2]: 5%
Population Mitochondria Different-Phenotype (%) [2]: 7%
Population Mitotic Cells (%) [2]: 50%
Population Normal (%) [2]: 95%
Population Pyknosed Nuclei (%) [2]: 27%
Population Tubulin-Different-Phenotype (%) [2]: 46%
Total Cell Count [2]: 194
Population Apoptotic (%) [3]: 44%
Population Fragmented Nuclei (%) [3]: 23%
Population Healthy Nuclei (%) [3]: 64%
Population Hoechst High Intensity Objects (%) [3]: 1%
Population Membrane Permeable-Phenotype (%) [3]: 0%
Population Mitochondria Different-Phenotype (%) [3]: 7%
Population Mitotic Cells (%) [3]: 56%
Population Normal (%) [3]: 98%
Population Pyknosed Nuclei (%) [3]: 12%
Population Tubulin-Different-Phenotype (%) [3]: 49%
Total Cell Count [3]: 198
Population Apoptotic (%) [4]: 31%
Population Fragmented Nuclei (%) [4]: 35%
Population Healthy Nuclei (%) [4]: 42%
Population Hoechst High Intensity Objects (%) [4]: 5%
Population Membrane Permeable-Phenotype (%) [4]: 9%
Population Mitochondria Different-Phenotype (%) [4]: 3%
Population Mitotic Cells (%) [4]: 68%
Population Normal (%) [4]: 94%
Population Pyknosed Nuclei (%) [4]: 21%
Population Tubulin-Different-Phenotype (%) [4]: 65%
Total Cell Count [4]: 155
Population Apoptotic (%) [5]: 50%
Population Fragmented Nuclei (%) [5]: 20%
Population Healthy Nuclei (%) [5]: 63%
Population Hoechst High Intensity Objects (%) [5]: 2%
Population Membrane Permeable-Phenotype (%) [5]: 0%
Population Mitochondria Different-Phenotype (%) [5]: 2%
Population Mitotic Cells (%) [5]: 50%
Population Normal (%) [5]: 97%
Population Pyknosed Nuclei (%) [5]: 15%
Population Tubulin-Different-Phenotype (%) [5]: 28%
Total Cell Count [5]: 181
Population Apoptotic (%) [6]: 45%
Population Healthy Nuclei (%) [6]: 57%
Population Hoechst High Intensity Objects (%) [6]: 7%
Population Membrane Permeable-Phenotype (%) [6]: 12%
Population Mitochondria Different-Phenotype (%) [6]: 3%
Population Mitotic Cells (%) [6]: 54%
Population Normal (%) [6]: 92%
Population Pyknosed Nuclei (%) [6]: 21%
Population Tubulin-Different-Phenotype (%) [6]: 58%
Total Cell Count [6]: 185
Population Apoptotic (%) [7]: 46%
Population Fragmented Nuclei (%) [7]: 23%
Population Healthy Nuclei (%) [7]: 69%
Population Hoechst High Intensity Objects (%) [7]: 3%
Population Membrane Permeable-Phenotype (%) [7]: 0%
Population Mitochondria Different-Phenotype (%) [7]: 6%
Population Mitotic Cells (%) [7]: 53%
Population Normal (%) [7]: 96%
Population Pyknosed Nuclei (%) [7]: 6%
Population Tubulin-Different-Phenotype (%) [7]: 45%
Total Cell Count [7]: 201
Population Apoptotic (%) [8]: 61%
Population Fragmented Nuclei (%) [8]: 35%
Population Healthy Nuclei (%) [8]: 49%
Population Hoechst High Intensity Objects (%) [8]: 7%
Population Membrane Permeable-Phenotype (%) [8]: 10%
Population Mitochondria Different-Phenotype (%) [8]: 11%
Population Mitotic Cells (%) [8]: 38%
Population Normal (%) [8]: 92%
Population Pyknosed Nuclei (%) [8]: 15%
Population Tubulin-Different-Phenotype (%) [8]: 73%
Total Cell Count [8]: 152
Population Apoptotic (%) [9]: 52%
Population Fragmented Nuclei (%) [9]: 24%
Population Healthy Nuclei (%) [9]: 62%
Population Hoechst High Intensity Objects (%) [9]: 3%
Population Membrane Permeable-Phenotype (%) [9]: 0%
Population Mitochondria Different-Phenotype (%) [9]: 1%
Population Mitotic Cells (%) [9]: 47%
Population Normal (%) [9]: 96%
Population Pyknosed Nuclei (%) [9]: 13%
Population Tubulin-Different-Phenotype (%) [9]: 22%
Total Cell Count [9]: 182
Population Apoptotic (%) [10]: 66%
Population Fragmented Nuclei (%) [10]: 29%
Population Healthy Nuclei (%) [10]: 56%
Population Membrane Permeable-Phenotype (%) [10]: 8%
Population Mitochondria Different-Phenotype (%) [10]: 6%
Population Mitotic Cells (%) [10]: 33%
Population Pyknosed Nuclei (%) [10]: 14%
Population Tubulin-Different-Phenotype (%) [10]: 57%
Total Cell Count [10]: 197
Population Apoptotic (%) [11]: 66%
Population Fragmented Nuclei (%) [11]: 25%
Population Healthy Nuclei (%) [11]: 68%
Population Hoechst High Intensity Objects (%) [11]: 1%
Population Membrane Permeable-Phenotype (%) [11]: 0%
Population Mitochondria Different-Phenotype (%) [11]: 4%
Population Mitotic Cells (%) [11]: 33%
Population Normal (%) [11]: 98%
Population Pyknosed Nuclei (%) [11]: 6%
Population Tubulin-Different-Phenotype (%) [11]: 32%
Total Cell Count [11]: 201
Population Apoptotic (%) [12]: 46%
Population Fragmented Nuclei (%) [12]: 42%
Population Healthy Nuclei (%) [12]: 49%
Population Hoechst High Intensity Objects (%) [12]: 5%
Population Membrane Permeable-Phenotype (%) [12]: 5%
Population Mitochondria Different-Phenotype (%) [12]: 5%
Population Mitotic Cells (%) [12]: 53%
Population Normal (%) [12]: 94%
Population Pyknosed Nuclei (%) [12]: 8%
Population Tubulin-Different-Phenotype (%) [12]: 48%
Total Cell Count [12]: 170

CN1CCN2c3ccccc3Cc3ccccc3C2C1.Cl (stereo not given) [MIANSERIN HYDROCHLORIDE]
Population Apoptotic (%) [1]: 55%
Population Fragmented Nuclei (%) [1]: 28%
Population Healthy Nuclei (%) [1]: 56%
Population Hoechst High Intensity Objects (%) [1]: 2%
Population Membrane Permeable-Phenotype (%) [1]: 1%
Population Mitochondria Different-Phenotype (%) [1]: 0%
Population Mitotic Cells (%) [1]: 45%
Population Normal (%) [1]: 97%
Population Pyknosed Nuclei (%) [1]: 14%
Population Tubulin-Different-Phenotype (%) [1]: 31%
Total Cell Count [1]: 138
Population Apoptotic (%) [2]: 38%
Population Fragmented Nuclei (%) [2]: 27%
Population Healthy Nuclei (%) [2]: 50%
Population Hoechst High Intensity Objects (%) [2]: 4%
Population Membrane Permeable-Phenotype (%) [2]: 12%
Population Mitochondria Different-Phenotype (%) [2]: 5%
Population Mitotic Cells (%) [2]: 61%
Population Normal (%) [2]: 95%
Population Pyknosed Nuclei (%) [2]: 22%
Population Tubulin-Different-Phenotype (%) [2]: 56%
Total Cell Count [2]: 119
Population Apoptotic (%) [3]: 55%
Population Fragmented Nuclei (%) [3]: 15%
Population Healthy Nuclei (%) [3]: 68%
Population Hoechst High Intensity Objects (%) [3]: 5%
Population Membrane Permeable-Phenotype (%) [3]: 1%
Population Mitochondria Different-Phenotype (%) [3]: 3%
Population Mitotic Cells (%) [3]: 44%
Population Normal (%) [3]: 94%
Population Pyknosed Nuclei (%) [3]: 15%
Population Tubulin-Different-Phenotype (%) [3]: 14%
Total Cell Count [3]: 126
Population Apoptotic (%) [4]: 33%
Population Fragmented Nuclei (%) [4]: 24%
Population Healthy Nuclei (%) [4]: 48%
Population Hoechst High Intensity Objects (%) [4]: 6%
Population Membrane Permeable-Phenotype (%) [4]: 3%
Population Mitochondria Different-Phenotype (%) [4]: 7%
Population Mitotic Cells (%) [4]: 66%
Population Normal (%) [4]: 93%
Population Pyknosed Nuclei (%) [4]: 27%
Population Tubulin-Different-Phenotype (%) [4]: 40%
Total Cell Count [4]: 116
Population Apoptotic (%) [5]: 52%
Population Fragmented Nuclei (%) [5]: 32%
Population Healthy Nuclei (%) [5]: 55%
Population Hoechst High Intensity Objects (%) [5]: 2%
Population Membrane Permeable-Phenotype (%) [5]: 0%
Population Mitochondria Different-Phenotype (%) [5]: 2%
Population Mitotic Cells (%) [5]: 47%
Population Normal (%) [5]: 97%
Population Pyknosed Nuclei (%) [5]: 12%
Population Tubulin-Different-Phenotype (%) [5]: 29%
Total Cell Count [5]: 143
Population Apoptotic (%) [6]: 36%
Population Fragmented Nuclei (%) [6]: 30%
Population Healthy Nuclei (%) [6]: 50%
Population Hoechst High Intensity Objects (%) [6]: 3%
Population Membrane Permeable-Phenotype (%) [6]: 6%
Population Mitochondria Different-Phenotype (%) [6]: 1%
Population Mitotic Cells (%) [6]: 63%
Population Normal (%) [6]: 96%
Population Pyknosed Nuclei (%) [6]: 19%
Population Tubulin-Different-Phenotype (%) [6]: 53%
Total Cell Count [6]: 119
Population Apoptotic (%) [7]: 61%
Population Fragmented Nuclei (%) [7]: 14%
Population Healthy Nuclei (%) [7]: 73%
Population Hoechst High Intensity Objects (%) [7]: 5%
Population Membrane Permeable-Phenotype (%) [7]: 0%
Population Mitochondria Different-Phenotype (%) [7]: 1%
Population Mitotic Cells (%) [7]: 38%
Population Normal (%) [7]: 95%
Population Pyknosed Nuclei (%) [7]: 11%
Population Tubulin-Different-Phenotype (%) [7]: 11%
Total Cell Count [7]: 120
Population Apoptotic (%) [8]: 48%
Population Fragmented Nuclei (%) [8]: 31%
Population Healthy Nuclei (%) [8]: 47%
Population Hoechst High Intensity Objects (%) [8]: 4%
Population Membrane Permeable-Phenotype (%) [8]: 10%
Population Mitochondria Different-Phenotype (%) [8]: 5%
Population Mitotic Cells (%) [8]: 52%
Population Pyknosed Nuclei (%) [8]: 20%
Population Tubulin-Different-Phenotype (%) [8]: 53%
Total Cell Count [8]: 127
Population Apoptotic (%) [9]: 78%
Population Fragmented Nuclei (%) [9]: 35%
Population Healthy Nuclei (%) [9]: 55%
Population Hoechst High Intensity Objects (%) [9]: 2%
Population Membrane Permeable-Phenotype (%) [9]: 0%
Population Mitochondria Different-Phenotype (%) [9]: 2%
Population Mitotic Cells (%) [9]: 21%
Population Normal (%) [9]: 97%
Population Pyknosed Nuclei (%) [9]: 9%
Population Tubulin-Different-Phenotype (%) [9]: 35%
Total Cell Count [9]: 151
Population Apoptotic (%) [10]: 46%
Population Fragmented Nuclei (%) [10]: 36%
Population Healthy Nuclei (%) [10]: 51%
Population Hoechst High Intensity Objects (%) [10]: 3%
Population Membrane Permeable-Phenotype (%) [10]: 3%
Population Mitochondria Different-Phenotype (%) [10]: 10%
Population Mitotic Cells (%) [10]: 53%
Population Normal (%) [10]: 96%
Population Pyknosed Nuclei (%) [10]: 11%
Population Tubulin-Different-Phenotype (%) [10]: 50%
Total Cell Count [10]: 116
Population Apoptotic (%) [11]: 57%
Population Fragmented Nuclei (%) [11]: 15%
Population Healthy Nuclei (%) [11]: 71%
Population Hoechst High Intensity Objects (%) [11]: 5%
Population Membrane Permeable-Phenotype (%) [11]: 0%
Population Mitochondria Different-Phenotype (%) [11]: 2%
Population Mitotic Cells (%) [11]: 42%
Population Normal (%) [11]: 94%
Population Pyknosed Nuclei (%) [11]: 12%
Population Tubulin-Different-Phenotype (%) [11]: 16%
Total Cell Count [11]: 115
Population Apoptotic (%) [12]: 38%
Population Fragmented Nuclei (%) [12]: 29%
Population Healthy Nuclei (%) [12]: 55%
Population Hoechst High Intensity Objects (%) [12]: 3%
Population Membrane Permeable-Phenotype (%) [12]: 10%
Population Mitochondria Different-Phenotype (%) [12]: 1%
Population Mitotic Cells (%) [12]: 61%
Population Normal (%) [12]: 96%
Population Pyknosed Nuclei (%) [12]: 14%
Population Tubulin-Different-Phenotype (%) [12]: 37%
Total Cell Count [12]: 125
